Measured values as given in publication PMC4646424 (Journal of medicinal chemistry, 2015).
pIC50: −log10 of the molar value. Like-named read-outs stand apart in the source and are kept apart here.

Experiments:
[1] = Particle formation by dynamic light scattering; assay type: physicochemical; details: for DLS detected (concentration at which particles were detected) / DLS particle radius: dynamic light scattering; for DLS particle radius: at the concentration detected
Outline: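 Particle formation was measured by dynamic light scattering following an earlier published method, with each test compound in buffer both without and with 0.01% Triton X-100. Read-outs were scattering intensity and average particle radius. For selected compounds, critical aggregation concentration was found by tracking scattering intensity as concentration rose, using three independent experiments. Forming aggregator-type particles was a required criterion.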

[2] = target: monoamine oxygenase B (MAOB); details: read-out: Inhibition of MAOB; cited from earlier work
AmpC β-lactamase = AmpC β-lactamase (Escherichia coli, UniProt P00811); assay: AmpC β-lactamase inhibition with and without Triton X-100; assay type: biochemical; details: for pIC50: 1% DMSO
Outline: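 AmpC β-lactamase activity was measured following an earlier published method, with final DMSO at 1% in all samples. Concentration-response curves were run with and without 0.01% Triton X-100. Where detergent fully reversed inhibition, only the highest inhibitor concentration was tested. Values are means of duplicate samples from two independent experiments. Detergent-sensitive inhibition with IC50 better than 100 µM was one criterion for classing a compound as an aggregator.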

[3] = target: cholesterol ester transferase protein (CETP); details: read-out: Inhibition of CETP; cited from earlier work
[4] = cited from earlier work; for Known aggregator status: previously reported
[5] = read-out: AmpC IC50 no Triton, no Triton X-100
[6] = read-out: AmpC IC50 plus Triton, plus 0.01% Triton X-100

Sequence of AmpC β-lactamase (P00811 20-377): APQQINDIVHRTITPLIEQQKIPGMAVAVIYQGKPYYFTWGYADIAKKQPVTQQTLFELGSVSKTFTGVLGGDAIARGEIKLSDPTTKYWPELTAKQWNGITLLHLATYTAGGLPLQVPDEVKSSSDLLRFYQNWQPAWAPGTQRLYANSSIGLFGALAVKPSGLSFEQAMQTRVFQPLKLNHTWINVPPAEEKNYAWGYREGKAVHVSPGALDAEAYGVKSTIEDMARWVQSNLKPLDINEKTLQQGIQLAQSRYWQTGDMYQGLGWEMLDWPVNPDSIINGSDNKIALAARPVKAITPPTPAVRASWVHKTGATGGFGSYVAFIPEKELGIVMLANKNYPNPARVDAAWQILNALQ

In the case of `COc1ccc2c(=O)cc(-c3ccc(C)cc3)oc2c1` [CHEMBL17052], the “Colloid formation by DLS” value ([1]; up to concentrations of at least 200 µM (Table 2)) is given as “does not form colloids” and the pIC50 [2] is given as 4.95.

For `Nc1sc2c(c1C(=O)c1ccc(Cl)cc1)CCCC2` [CHEMBL57997], the pIC50 (AmpC β-lactamase; [5]) was 4.90, the pIC50 (AmpC β-lactamase; [6]) was under 4.00 and the “DLS detected (concentration at which particles were detected)” value (shortened to “DLS detected”) [1] was 21 µM. The DLS particle radius [1] was 270 nm.

With `Cc1ccccc1OCC(=O)Nc1ccc(-c2nc3cc(Cl)ccc3o2)cc1` [CHEMBL261275] the “Effect of 0.01% Triton X-100 on β-lactamase inhibition” value (AmpC β-lactamase; addition of 0.01% Triton X-100) was “fully abrogated”, the pIC50 (AmpC β-lactamase; [5]) was 5.15 and the pIC50 (AmpC β-lactamase; [6]) was under 4.00. The “DLS detected” value [1] was 4 µM, the DLS particle radius [1] was 2312 nm and the pIC50 [3] was 4.68.

For `Cc1ccc(-c2noc(CN(C(=O)C(c3ccccc3)c3ccccc3)C(C)C)n2)cc1` [CHEMBL1304694], the pIC50 (AmpC β-lactamase; [5]) was 5.10, the pIC50 (AmpC β-lactamase; [6]) was under 4.00 and the “DLS detected” value [1] was 20 µM. For the same compound, the DLS particle radius [1] was 456 nm.

For `Cc1cc(NS(=O)(=O)c2ccc(NC(=O)COc3c(C)cc(Br)cc3C)cc2)no1` [CHEMBL1333273], the pIC50 (AmpC β-lactamase; [5]) was 3.84, the pIC50 (AmpC β-lactamase; [6]) was under 3.40 and the “DLS detected” value [1] was 100 µM. The DLS particle radius [1] was 49 nm.

For `CCOC(=O)c1c(-c2ccc(C)o2)csc1NC(=O)CSc1ncn[nH]1` [CHEMBL1347854], the pIC50 (AmpC β-lactamase; [5]) was 4.54, the pIC50 (AmpC β-lactamase; [6]) was under 4.00 and the “DLS detected” value [1] was 10 µM. The DLS particle radius [1] was 115 nm.

With `C=CCOC(=O)c1[nH]c2c(c1C)C(=O)CC(c1ccco1)C2` (stereo not shown) [CHEMBL1359872] the pIC50 (AmpC β-lactamase; [5]) was 5.00, the pIC50 (AmpC β-lactamase; [6]) was under 4.00 and the “DLS detected” value [1] was 10 µM. The DLS particle radius [1] was 405 nm.

With `COc1ccc(OC(C)C(=O)N(C)Cc2nc(-c3ccc(OC)cc3)no2)cc1` (stereo not shown) [CHEMBL1508601] the pIC50 (AmpC β-lactamase; [5]) was 3.63, the pIC50 (AmpC β-lactamase; [6]) was under 3.40 and the “DLS detected” value [1] was 100 µM. The DLS particle radius [1] was 62 nm.

In the case of `CN(CCC#N)C(=O)c1cc2c(s1)-c1ccccc1SC2` [CHEMBL1565380], the pIC50 (AmpC β-lactamase; [5]) was 3.74, the pIC50 (AmpC β-lactamase; [6]) was under 3.40 and the “DLS detected” value [1] was 100 µM. The DLS particle radius [1] was 71 nm.

For `CC(=O)c1c(O)c(C)c(O)c(Cc2c(O)c3c(c(C(=O)/C=C/c4ccccc4)c2O)OC(C)(C)C=C3)c1O` [Rottlerin], the Known aggregator status [4] is given as “known aggregator at micromolar concentrations”.

In the case of `C[C@]12CC[C@@H]3c4ccc(O)cc4C[C@@H](CCCCCCCCC[S+]([O-])CCCC(F)(F)C(F)(F)F)[C@H]3[C@@H]1CC[C@@H]2O` (stereo partly shown) [fulvestrant], the Known aggregator status [4] is listed as “strong aggregators”.

In the case of `CNC(=O)c1cc(Oc2ccc(NC(=O)Nc3ccc(Cl)c(C(F)(F)F)c3)cc2)ccn1` [sorafenib], the “CAC (critical aggregation concentration)” value ([4]; in biochemical buffer and in cell culture) is listed as 3.5 µM and the Known aggregator status [4] is listed as “strong aggregators”.
